Reference: ChEMBL document CHEMBL1143782, “Alpha-aminothiazole-gamma-aminobutanoic amides as potent, small molecule CCR2 receptor antagonists” (Bioorg Med Chem Lett, 2007)

Experiments:
Assay type in all cases: cell-based
[1] = molecular target: T1, C-C chemokine receptor type 2 (Homo sapiens, UniProt P41597); test: Displacement of [125I]MCP1 from human CCR2 expressed in monocytes
Summary of the method: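 Human CCR2 binding was read as inhibition of 125I-MCP-1 binding to monocyte cells stably transfected with CCR2. The assay was run in the presence of 0.5% BSA, using membranes of these cells.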
Target sequence in this assay (P41597 whole entry): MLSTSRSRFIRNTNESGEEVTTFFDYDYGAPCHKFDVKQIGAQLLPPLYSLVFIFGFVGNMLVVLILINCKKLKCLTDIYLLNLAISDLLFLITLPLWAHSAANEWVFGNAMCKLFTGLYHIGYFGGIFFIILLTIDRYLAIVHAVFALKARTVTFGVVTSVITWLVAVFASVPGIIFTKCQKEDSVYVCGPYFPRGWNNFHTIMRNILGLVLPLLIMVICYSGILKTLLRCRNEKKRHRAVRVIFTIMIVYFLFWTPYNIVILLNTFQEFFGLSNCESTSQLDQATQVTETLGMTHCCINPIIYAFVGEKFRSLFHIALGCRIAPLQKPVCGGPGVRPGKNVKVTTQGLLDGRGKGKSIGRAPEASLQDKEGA

[2] = molecular target: C-C chemokine receptor type 2 (Mus musculus, UniProt P51683); test: Displacement of [125I]MCP1 from mouse CCR2 expressed in monocytes
[3] = molecular target: T1, C-C chemokine receptor type 2; test: Displacement of [125I]MCP-1 from human CCR2 expressed in monocytes 1 uM
Target sequence in this assay (P41597 whole entry, looked up): as the sequence (P41597 whole entry) above

Sequence of C-C chemokine receptor type 2 (Mus musculus, UniProt P51683) (P51683 whole entry): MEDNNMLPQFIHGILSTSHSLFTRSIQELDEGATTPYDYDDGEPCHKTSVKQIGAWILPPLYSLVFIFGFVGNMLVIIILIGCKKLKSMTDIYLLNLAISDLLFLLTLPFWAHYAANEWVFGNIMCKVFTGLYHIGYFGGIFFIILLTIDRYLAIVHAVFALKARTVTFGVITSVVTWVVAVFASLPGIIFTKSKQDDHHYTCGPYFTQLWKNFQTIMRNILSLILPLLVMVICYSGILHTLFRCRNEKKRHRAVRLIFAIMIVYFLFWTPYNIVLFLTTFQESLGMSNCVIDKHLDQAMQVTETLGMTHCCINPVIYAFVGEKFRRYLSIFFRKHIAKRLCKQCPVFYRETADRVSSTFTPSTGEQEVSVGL

Compound	IC50 [1]	IC50 [2]	inhibition [3]
O=C(Nc1nc(C(CCN2CCC(c3ccccc3)CC2)C(=O)NCc2cc(C(F)(F)F)cc(C(F)(F)F)c2)cs1)C1CC1 (configuration not stated)	3.9 nM		
C[C@H]1CN(CCC(C(=O)NCc2cc(C(F)(F)F)cc(C(F)(F)F)c2)c2csc(NC(=O)c3ccccc3)n2)CC[C@]12C=Cc1ccccc12 (some centres not stated)	17 nM	952 nM	
CNC(=O)Nc1nc([C@H](CCN2CCC(c3ccccc3)CC2)C(=O)NCc2cc(C(F)(F)F)cc(C(F)(F)F)c2)cs1	0.43 nM		
Nc1nc(C(CCN2CCN(c3ccc(F)cc3)CC2)C(=O)NCc2cc(C(F)(F)F)cc(C(F)(F)F)c2)cs1 (configuration not stated)			70%
CC(=O)Nc1nc([C@H](CCN2CCC(c3ccccc3)CC2)C(=O)NCc2cc(C(F)(F)F)cc(C(F)(F)F)c2)cs1	1.8 nM		
CNC(=O)Nc1nc([C@@H](CCN2CCC3(C=Cc4ccccc43)CC2)C(=O)NCc2cc(C(F)(F)F)cc(C(F)(F)F)c2)cs1	5.8 nM		
N=C(N)Nc1nc(C(CCN2CCC(c3ccccc3)CC2)C(=O)NCc2cc(C(F)(F)F)cc(C(F)(F)F)c2)cs1 (configuration not stated)	1.3 nM		
CC(=O)Nc1nc(C(CCN2CCC(n3cnc4ccccc43)CC2)C(=O)NCc2cc(C(F)(F)F)cc(C(F)(F)F)c2)cs1 (configuration not stated)	3 nM		
Nc1nc(C(CCN2CCC(c3ccccc3)CC2)C(=O)NCc2cc(C(F)(F)F)cc(C(F)(F)F)c2)cs1 (configuration not stated)	20 nM		
O=C(Nc1nc(C(CCN2CCC(c3ccccc3)CC2)C(=O)NCc2cc(C(F)(F)F)cc(C(F)(F)F)c2)cs1)c1ccccc1 (configuration not stated)	16 nM		
C[C@H]1CN(CCC(C(=O)NCc2cc(C(F)(F)F)cc(C(F)(F)F)c2)c2csc(N)n2)CCC12C=Cc1ccccc12 (some centres not stated)	1.3 nM		
CCC(=O)Nc1nc(C(CCN2CCC(c3ccccc3)CC2)C(=O)NCc2cc(C(F)(F)F)cc(C(F)(F)F)c2)cs1 (configuration not stated)	3.5 nM		
CNC(=O)Nc1nc(C(CCN2CCC(c3ccccc3)CC2)C(=O)NCc2cc(C(F)(F)F)cc(C(F)(F)F)c2)cs1 (configuration not stated)	3 nM		
CC(C)(C)OC(=O)Nc1nc([C@H](CCN2CCC(c3ccccc3)CC2)C(=O)NCc2cc(C(F)(F)F)cc(C(F)(F)F)c2)cs1	14.3 nM		
CN(C)C(=O)Nc1nc(C(CCN2CCC(c3ccccc3)CC2)C(=O)NCc2cc(C(F)(F)F)cc(C(F)(F)F)c2)cs1 (configuration not stated)	2.3 nM		
COC(=O)Nc1nc(C(CCN2CCC(c3ccccc3)CC2)C(=O)NCc2cc(C(F)(F)F)cc(C(F)(F)F)c2)cs1 (configuration not stated)	2.6 nM		
CNC(=O)Nc1nc([C@H](CCN2CCC3(C=Cc4ccccc43)CC2)C(=O)NCc2cc(C(F)(F)F)cc(C(F)(F)F)c2)cs1	0.8 nM		
CC(=O)Nc1nc(C(CCN2CCN(c3ccccc3C)CC2)C(=O)NCc2cc(C(F)(F)F)cc(C(F)(F)F)c2)cs1 (configuration not stated)	14.5 nM		
CC(C)(C)OC(=O)Nc1nc([C@@H](CCN2CCC(c3ccccc3)CC2)C(=O)NCc2cc(C(F)(F)F)cc(C(F)(F)F)c2)cs1	13.3 nM		
Cc1ccccc1N1CCN(CCC(C(=O)NCc2cc(C(F)(F)F)cc(C(F)(F)F)c2)c2csc(N)n2)CC1 (configuration not stated)	183 nM		
C[C@H]1CN(CCC(C(=O)NCc2cc(C(F)(F)F)cc(C(F)(F)F)c2)c2csc(NC(=O)c3cccnc3)n2)CC[C@]12C=Cc1ccccc12 (some centres not stated)	14 nM	186 nM	
Nc1nc(C(CCN2CCC(n3cnc4ccccc43)CC2)C(=O)NCc2cc(C(F)(F)F)cc(C(F)(F)F)c2)cs1 (configuration not stated)	28.6 nM		
CC(C)C(=O)Nc1nc(C(CCN2CCC(c3ccccc3)CC2)C(=O)NCc2cc(C(F)(F)F)cc(C(F)(F)F)c2)cs1 (configuration not stated)	7.4 nM		
C[C@H]1CN(CCC(C(=O)NCc2cc(C(F)(F)F)cc(C(F)(F)F)c2)c2csc(NC(=O)Cc3ccccc3)n2)CC[C@]12C=Cc1ccccc12 (some centres not stated)	19 nM	165 nM	
